“And” between values parts separate entries of the source, which are not always exact repeats. Equal entries are not always repeated.
Tests used:
[1] = test system: Pf Dd2 parental line; assay: 3H-hypoxanthine 72 h assay, Dd2 parental line; format: cell-based; conditions: Plasmodium falciparum, DD2, read-out: Pf Dd2 EC50, Dd2 parental line, 3H-hypoxanthine 72 h; average of two experiments
[2] = test system: Pf SB1-A6 strain with a CNV (∼2-fold) and a C276F mutation in DHODH; assay: SB1-A6 asexual-stage assay; format: cell-based; conditions: Plasmodium falciparum, 72 h, read-out: SB1-A6 EC50
Procedure, shortened: (§1)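 Parasites were sorbitol-synchronised one cycle before setup. Ring stages at 0.5% parasitemia and 2% hematocrit were plated onto twofold compound dilutions and incubated at 37 °C for 72 h. Cells were fixed in 0.25% glutaraldehyde (RT, 30 min), stained with 2.5× SYBR Green (37 °C, 30 min) and counted by flow cytometry. EC50 is the average of three independent experiments.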

[3] = test system: Pf Dd2 expressing ScDHODH; assay: ScDHODH asexual-stage assay; format: cell-based; conditions: Plasmodium falciparum, DD2, 72 h, read-out: Dd2 ScDHODH EC50
Procedure, shortened: as §1

[4] = test system: P. falciparum 3D7 parasites; assay: P. falciparum 3D7 asexual-stage parasite LDH viability assay; format: cell-based, Plasmodium falciparum; conditions: for EC50: Plasmodium falciparum, 3D7, 72 h, read-out: Control compound activity against 3D7 parasites, EC50, 3D7, LDH assay, 72 h, value (SD)
[5] = test system: P. berghei ANKA parasites expressing GFP; assay: Peter's 4 day P. berghei mouse model; format: in vivo; conditions: for % parasitemia: average for four mice on day 4; for % reduction in parasitemia: versus the vehicle control, four mice, day 4
Procedure, shortened: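 Swiss mice (four per group) were infected IV with 1 × 10^7 P. berghei ANKA GFPcon-infected erythrocytes from donor mice. Dosing was oral once daily for 4 days, starting 2 h post-infection: test compound at 20 mg/kg in 20% DMSO/60% propylene glycol/20% water, or chloroquine at 10 mg/kg in water. Day-4 parasitemia was measured as GFP+ cells per 100,000 events and by Giemsa smears, with reduction calculated against vehicle.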

[6] = Hepatocyte stability, rat; format: in vitro ADME; conditions: pooled rat hepatocytes
Procedure, shortened: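 Test compound (1 μM) in Krebs–Henseleit buffer was incubated with pooled rat hepatocytes (1 × 10^6 cells/mL) at 37 °C, 5% CO2, with samples from 0 to 90 min. Reactions were quenched with ice-cold acetonitrile and centrifuged, and supernatants were analysed by LC–MS/MS. Half-life and CLint were derived from parent remaining. Run in duplicate.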

[7] = test system: P. falciparum NF54 female gametes; assay: Dual gamete formation assay; format: cell-based; conditions: Plasmodium falciparum, NF54, read-out: female gamete EC50
Procedure, shortened: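 Stage V NF54 gametocyte cultures with >0.2% exflagellation were diluted to 12.5 million cells/mL in gametocyte medium containing 10% human serum and no Albumax. They were dispensed warm (625,000 cells/well) onto the test compound. After ookinete medium was added, plates went to 4 °C for 4 min and then 28 °C for 5 min, followed by 24 h at 28 °C in the dark. Female gametes (Pfs25) were scored from one fluorescence image per well.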

[8] = test system: K1; assay: 3H-hypoxanthine 72 h assay, K1; format: cell-based; conditions: Plasmodium falciparum, K1, read-out: Pf multidrug-resistant strain EC50 K1
[9] = test system: RF12; assay: 3H-hypoxanthine 72 h assay, RF12; format: cell-based; conditions: Plasmodium falciparum, read-out: Pf multidrug-resistant strain EC50 RF12
[10] = Liver microsome stability, mouse; format: in vitro ADME; conditions: pooled mouse liver microsomes
Procedure, shortened: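 Test compound (1 μM, phosphate buffer) was incubated with pooled mouse liver microsomes (0.5 mg/mL) at 37 °C, with and without an NADPH regeneration system, sampling at 0, 5, 20, 30, 45 and 60 min. Run in duplicate.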

[11] = test system: NF54; assay: 3H-hypoxanthine 72 h assay, NF54; format: cell-based; conditions: Plasmodium falciparum, NF54, read-out: Pf multidrug-resistant strain EC50 NF54
[12] = Plasma bioanalysis in the P. berghei mouse model; format: in vivo; conditions: 20 mg/kg oral
Procedure, shortened: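 Blood was sampled from P. berghei-infected mice at 2, 6 and 22 h after the first oral 20 mg/kg dose. Plasma compound concentrations were quantified by LCMS.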

[13] = test system: 7G8; assay: 3H-hypoxanthine 72 h assay, 7G8; format: cell-based; conditions: Plasmodium falciparum, 7G8, read-out: Pf multidrug-resistant strain EC50 7G8
[14] = test system: Pf Dd2 strain with an I22L mutation in the Qi site cyt b; assay: 3H-hypoxanthine 72 h assay, Dd2 cyt b; format: cell-based, Plasmodium falciparum
Procedure, shortened: (§2)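 Asexual blood-stage parasites in hypoxanthine-free RPMI 1640 with HEPES, NaHCO3, neomycin (100 μg/mL) and Albumax II (5 g/L). Infected blood (0.3% parasitemia, 2.5% hematocrit) was exposed to a 10-point serial dilution at 37 °C under 93% N2/4% CO2/3% O2. After 48 h, [3H]-hypoxanthine (0.5 μCi/well) was added for 24 h more. Scintillation cpm were normalised to untreated controls, and logit regression gave values as means of two experiments.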

[15] = test system: drug-resistant P. falciparum strains; assay: Profiling against a selection of multidrug-resistant parasites; format: cell-based, Plasmodium falciparum
Procedure, shortened: as §2

[16] = test system: HepG2; assay: HepG2 host cell viability in the liver stage panel; format: cell-based; conditions: Homo sapiens, HepG2, 48 h, read-out: HepG2 EC50 (liver stage)
[17] = LogD at pH 7.4; format: physicochemical; conditions: 1-octanol/phosphate-buffered saline (1:1, v/v)
[18] = test system: mitochondrial electron transport chain of P. falciparum 3D7 asexual parasites; assay: ETC biosensor / oxygen consumption rate; format: cell-based, Plasmodium falciparum; conditions: for effect on malate-dependent oxygen consumption rate (OCR): compounds at 5 μM, malate as the energy source
Procedure, shortened: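 Magnet-purified trophozoite-infected RBCs were saponin-released (0.05%, 37 °C, 3 min) and washed. Parasites were suspended in MAS buffer with 25 mM malate and 0.002% digitonin and seeded at 5 × 10^6 per Cell-Tak-coated well (800g, 10 min). Seahorse XFe96 OCR was read at baseline, after test compound (5 μM final), after TMPD (0.2 mM) with ascorbate (2 mM), then after NaN3 (10 mM). Each cycle was 20 s mix, 1 min wait, 2.5 min measure.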

[19] = test system: P. berghei EEFs; assay: Exoerythrocytic stage assay; format: cell-based; conditions: Plasmodium berghei, 48 h, read-out: Pb liver stage EEFs EC50 (SD)
[20] = Kinetic aqueous solubility; format: physicochemical; conditions: kinetic in PBS
Procedure, shortened: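 Miniaturised shake flask: test compound (200 μM) in PBS pH 7.4 was shaken at 600 rpm, 25 °C for 2 h, filtered, and the filtrate half-diluted in acetonitrile. Run in duplicate.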

[21] = 3D7 parasite EC50 compared to 17

`O=C1C(O)=C([C@H]2CC[C@H](c3ccc(Cl)cc3)CC2)C(=O)c2ccccc21` [ATQ, atovaquone, reference compound] showed an EC50 [1] of 1 nM, an EC50 [2] greater than 10000 nM and an EC50 [3] greater than 10000 nM.
For `CCN(CC)CCCC(C)Nc1ccnc2cc(Cl)ccc12` (stereo not drawn) [CQ, chloroquine, reference compound], the EC50 [4] was 35 nM, the “% parasitemia” value ([5]; 10 mg/kg) was 0.02% and the “% reduction in parasitemia” value ([5]; 10 mg/kg) was 99.8%.
`CCn1cc(-c2nc(C)no2)c(=O)c2cc(F)c(N3CCC(C)CC3)cc21` [Compound 17, 1-Ethyl-6-fluoro-3-(3-methyl-1,2,4-oxadiazol-5-yl)-7-(4-methyl-1-piperidyl)quinolin-4-one] gave a hepatocyte CLint at 1 μM [6] of 53.8 µL/min/1e6 cells, an EC50 [7] greater than 25000 nM and an EC50 [8] of 9 nM. For the same molecule, the EC50 [9] was 6 nM, the “in vitro EC99” value [4] was 0.030 µM and the microsomal CLint at 1 μM [10] was 16.2 µL/min/mg. For the same molecule, the EC50 [11] was 12 nM, the absorption [12] was “moderate absorption” and the “time for which total plasma concentration exceeds the in vitro EC99” value ([12]; after dose 1) was “approximately 12 h”. For the same molecule, the EC50 [1] was 10 nM, the EC50 [13] was 9 nM and the “difference in sensitivity between the ELQ-300 resistant Dd2 strain and the Dd2 parental strain” value (“difference” below) [14] was “no difference in sensitivity”. The “% parasitemia” value ([5]; 20 mg/kg p.o. q.d. days 0-3) was 8.1%, the “% reduction in parasitemia” value ([5]; 20 mg/kg p.o. q.d. days 0-3) was 56% and 56.2% and the EC50 [2] was 1800 nM. The “potency against each drug-resistant strain compared to the Dd2 and NF54 wild-type parasites” value [15] was “equipotent”, the EC50 [3] was 1700 nM and the EC50 [16] was greater than 50000 nM. The logD at 2 h [17] was 2.6, the “OCR upon addition of TMPD” value ([18]; after compound (5 μM), TMPD (cytochrome c electron donor) added) was “rescued” and the “effect on malate-dependent oxygen consumption rate (OCR)” value (from here on “effect”) [18] was “significantly reduce the OCR”. It also gave an EC50 [19] of less than 1 nM.
For `CCn1cc(C(N)=O)c(=O)c2cc(F)c(N3CCC(C)CC3)cc21` [Compound 22, 1-Ethyl-6-fluoro-7-(4-methyl-1-piperidyl)-4-oxo-quinoline-3-carboxamide], the “fold less active/potent than 17” value [4, 21] was “approximately 20 fold”, the “difference” value [14] was “no difference in sensitivity” and the EC50 [16] was greater than 50000 nM. It also gave an EC50 [19] of 24 nM.
For `CCNC(=O)c1cn(CC)c2cc(N3CCC(C)CC3)c(F)cc2c1=O` [Compound 23, N,1-Diethyl-6-fluoro-7-(4-methyl-1-piperidyl)-4-oxo-quinoline-3-carboxamide], the “fold less active/potent than 17” value [4, 21] was “approximately 20 fold”.
In the case of `CCn1cc(-c2nc(C)no2)c(=O)c2cc(F)c(N3CCN(C(C)=O)CC3)cc21` [Compound 33, 7-(4-Acetylpiperazin-1-yl)-1-ethyl-6-fluoro-3-(3-methyl-1,2,4-oxadiazol-5-yl)quinolin-4-one], the “effect” value [18] is reported as “does not affect the OCR”.
In the case of `CCn1cc(-c2nc(C)no2)c(=O)c2cc(F)c(N3CCCC(C)C3)cc21` (stereo not drawn) [Compound 34, 1-Ethyl-6-fluoro-3-(3-methyl-1,2,4-oxadiazol-5-yl)-7-(3-methyl-1-piperidyl)quinolin-4-one], the “fold less active/potent than 17” value [4, 21] is reported as 5 fold.
For `CCCC1CCN(c2cc3c(cc2F)c(=O)c(-c2nc(C)no2)cn3CC)CC1` [Compound 38, 1-Ethyl-6-fluoro-3-(3-methyl-1,2,4-oxadiazol-5-yl)-7-(4-propyl-1-piperidyl)quinolin-4-one], the “fold more potent than 17” value [4, 21] was 2 fold.
With `CCn1cc(-c2nc(C)no2)c(=O)c2cc(F)c(N3CCC(C(C)C)CC3)cc21` [Compound 39, 1-Ethyl-6-fluoro-7-(4-isopropyl-1-piperidyl)-3-(3-methyl-1,2,4-oxadiazol-5-yl)quinolin-4-one] the “fold less active/potent than 17” value [4, 21] was 2 fold.
For `CCn1cc(-c2nc(C)no2)c(=O)c2cc(F)c(N3CCC(c4ccccc4)CC3)cc21` [Compound 40, 1-Ethyl-6-fluoro-3-(3-methyl-1,2,4-oxadiazol-5-yl)-7-(4-phenyl-1-piperidyl)quinolin-4-one], the “fold less active/potent than 17” value [4, 21] was 2 fold.
In the case of `CCn1cc(-c2nc(C)no2)c(=O)c2cc(F)c(N3CCC(CN4CCOCC4)CC3)cc21` [Compound 42, 1-Ethyl-6-fluoro-3-(3-methyl-1,2,4-oxadiazol-5-yl)-7-[4-(morpholinomethyl)-1-piperidyl]quinolin-4-one], the “fold less active than the benzyl analog 41” value ([4]; 3D7 parasite EC50 compared to 41) is reported as 30 fold.
With `CCOC(=O)c1cn(CC)c2cc(N3CCC(Cc4ccccc4)CC3)c(F)cc2c1=O` [Compound 43, Ethyl 7-(4-Benzyl-1-piperidyl)-1-ethyl-6-fluoro-4-oxo-quinoline-3-carboxylate] the hepatocyte CLint at 1 μM [6] was greater than 92.4 µL/min/1e6 cells, the “aqueous solubility pH 7.4” value [20] was 10.4 μM and the EC50 [8] was 14 nM. The EC50 [9] was 5 nM, the EC50 [11] was 17 nM and the EC50 [1] was 15 nM. The EC50 [13] was 12 nM, the “difference” value [14] was “no difference in sensitivity” and the “potency against each drug-resistant strain compared to the Dd2 and NF54 wild-type parasites” value [15] was “equipotent”. The logD at 2 h [17] was 4.6.
For `O=C(NCCN1CCCC1)c1cc(-c2ccc(CN3CCOCC3)cc2)nc2ccc(F)cc12` [DDD107498], the EC50 [1] was 0.4 nM.
`Cc1cc(Nc2ccc(S(F)(F)(F)(F)F)cc2)n2nc(C(C)(F)F)nc2n1` [DSM265, reference compound] showed an EC50 [1] of 24 nM, an EC50 [2] greater than 10000 nM and an EC50 [3] greater than 10000 nM. For the same molecule, the “effect” value [18] was “had no effect”.
`CC1(C)c2nc(-c3ccc(F)cc3)c(Nc3ccc(F)cc3)n2CCN1C(=O)CN` [KAF156] gave an EC50 [1] of 8 nM.
Molecule `CS(=O)(=O)c1ccc(-c2cnc(N)c(-c3ccc(C(F)(F)F)nc3)c2)cc1` [MMV048] has an EC50 [1] of 16 nM.
`C[C@H]1[C@H](OC(=O)CCC(=O)O)O[C@@H]2O[C@@]3(C)CC[C@H]4[C@H](C)CC[C@@H]1[C@@]24OO3` [artesunate, reference compound] gave an EC50 [4] of 8 nM.
